Test results published in ChEMBL document CHEMBL4000256, “Light-Regulated NO Release as a Novel Strategy To Overcome Doxorubicin Multidrug Resistance” (ACS Med Chem Lett, 2017).
Active and inactive are the calls of the source. The rule behind the calls is not given here.

Experiments:
Bos taurus = species on record: Bos taurus; experiment: Binding affinity to calf thymus duplex DNA at 10 uM by fluorescence spectroscopic method
[1] = Induction of NO release in pH 7.4 PBS irradiated with 7 mW/cm2 light at 10 uM after 0.5 hrs by amperometric detection assay
Summary of the method: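 NO release recorded during alternating light (λexc 405 nm) and dark cycles. Solution at 10 μM in PBS (pH 7.4, 10 mM, 3% DMSO), with or without 18 μM ct-DNA.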

Homo sapiens [2] = species on record: Homo sapiens; experiment: […] in 7 mW/cm'2 irradiated human M14 cells assessed as increase in LDH release at 5 uM measured after 20 mins by spectrophotometric method
[3] = Half life in DMEM medium; format: physicochemical
[4] = Stability in pH 7.4 PBS irradiated with 7 mW/cm2 light assessed as bleaching in NOP1 band at 10 uM up to 60 mins in presence of calf thymus DNA by absorption spectrum method; format: physicochemical; conditions: buffer, pH 7.4, 1 h
Summary of the method: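 Absorption spectra recorded after 0, 30, 40, 50 and 60 min irradiation at λexc 405 nm. Solution at 10 μM with 18 μM ct-DNA in PBS (pH 7.4, 10 mM, 3% DMSO).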

Homo sapiens [5] = species on record: Homo sapiens; experiment: Inhibition of Pgp in 7 mW/cm'2 irradiated human M14 cells assessed as nitration of tyrosine in pgp at 5 uM measured after 20 mins in presence of doxorubicin by immunoblotting
Summary of the method: (§1)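 M14 melanoma cells held 20 min at room temperature in PBS under 400 nm light (7 mW/cm2) with 5 μM compound, alone or with equimolar doxorubicin. Nitrated ABC transporters (Pgp, MRP1, MRP4, BCRP) detected by immunoblot.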

[6] = target: T1, Multidrug resistance-associated protein 1 (Homo sapiens, UniProt P33527); experiment: Inhibition of MRP1 in 7 mW/cm'2 irradiated human M14 cells assessed as nitration of tyrosine in MRP1 at 5 uM measured after 20 mins in presence of doxorubicin by immunoblotting; summary of the method: as §1
T1 sequence (P33527 whole entry): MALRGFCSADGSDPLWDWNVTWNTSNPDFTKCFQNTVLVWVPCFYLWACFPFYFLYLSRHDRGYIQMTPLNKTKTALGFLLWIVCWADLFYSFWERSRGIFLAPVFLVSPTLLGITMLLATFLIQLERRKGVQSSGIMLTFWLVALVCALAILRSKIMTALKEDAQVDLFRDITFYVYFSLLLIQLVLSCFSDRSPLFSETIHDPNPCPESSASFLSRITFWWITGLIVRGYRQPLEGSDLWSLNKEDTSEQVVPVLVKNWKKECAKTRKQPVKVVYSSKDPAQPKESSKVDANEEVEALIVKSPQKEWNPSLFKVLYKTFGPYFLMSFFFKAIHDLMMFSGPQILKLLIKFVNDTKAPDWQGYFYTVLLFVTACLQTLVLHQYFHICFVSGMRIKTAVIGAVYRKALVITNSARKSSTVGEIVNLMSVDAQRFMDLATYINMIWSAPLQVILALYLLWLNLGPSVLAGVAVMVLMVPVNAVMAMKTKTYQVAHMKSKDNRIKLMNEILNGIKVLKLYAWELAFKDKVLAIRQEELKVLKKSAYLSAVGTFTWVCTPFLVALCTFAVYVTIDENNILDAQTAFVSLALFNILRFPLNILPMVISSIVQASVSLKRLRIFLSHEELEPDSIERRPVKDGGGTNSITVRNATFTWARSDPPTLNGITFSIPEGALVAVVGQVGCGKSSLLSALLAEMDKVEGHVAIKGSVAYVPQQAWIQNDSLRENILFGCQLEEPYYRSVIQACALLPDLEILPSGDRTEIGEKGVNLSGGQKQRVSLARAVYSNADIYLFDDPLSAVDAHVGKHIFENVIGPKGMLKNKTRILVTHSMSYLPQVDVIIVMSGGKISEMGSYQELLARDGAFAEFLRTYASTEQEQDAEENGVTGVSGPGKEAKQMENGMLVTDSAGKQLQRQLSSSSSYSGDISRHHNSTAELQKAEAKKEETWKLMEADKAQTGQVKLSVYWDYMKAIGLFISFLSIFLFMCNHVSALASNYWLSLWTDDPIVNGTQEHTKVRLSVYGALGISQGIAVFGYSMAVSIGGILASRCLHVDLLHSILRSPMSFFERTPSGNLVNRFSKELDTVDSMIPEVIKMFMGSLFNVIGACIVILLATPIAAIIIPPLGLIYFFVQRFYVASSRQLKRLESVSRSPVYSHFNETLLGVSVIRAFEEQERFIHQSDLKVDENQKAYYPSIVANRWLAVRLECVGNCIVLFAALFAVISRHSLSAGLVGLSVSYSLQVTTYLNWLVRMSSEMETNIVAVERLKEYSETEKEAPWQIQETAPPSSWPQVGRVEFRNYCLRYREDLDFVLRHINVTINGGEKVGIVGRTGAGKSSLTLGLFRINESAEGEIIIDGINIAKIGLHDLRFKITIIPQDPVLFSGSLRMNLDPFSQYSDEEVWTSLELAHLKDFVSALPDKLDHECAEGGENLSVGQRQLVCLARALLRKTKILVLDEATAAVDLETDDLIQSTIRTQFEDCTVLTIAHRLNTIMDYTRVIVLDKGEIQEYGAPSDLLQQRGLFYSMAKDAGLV

M14 [7] = experiment: Cytotoxicity against 7 mW/cm'2 irradiated human M14 cells assessed as increase in LDH release at 5 uM measured after 20 mins by spectrophotometric method; format: functional, cell-based
Summary of the method: (§2)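 Cells (M14 melanoma, human fibroblasts or rat H9c2 cardiomyocytes) kept 20 min at room temperature in PBS under 400 nm light (7 mW/cm2), alone or with 5 μM compound, given alone or with equimolar 5 μM doxorubicin. Damage read as extracellular LDH release. Triplicate measurements, n = 3.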

Fibroblast = experiment: Cytotoxicity against 7 mW/cm'2 irradiated human fibroblasts at 5 uM coadministered with DOX measured after 20 mins by spectrophotometric method; format: cell-based; summary of the method: as §2
M14 [8] = experiment: Dark toxicity in human M14 cells assessed as increase in nitrite levels at 5 uM measured after 20 mins in presence of doxorubicin by Griess reagent based spectrophotometric method; format: cell-based; conditions: m14, 20 min
Summary of the method: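 M14 melanoma cells held 20 min at room temperature in PBS, either in the dark or under 400 nm light (7 mW/cm2), with 5 μM compound alone or alongside 5 μM doxorubicin. Nitrite in the supernatant measured by Griess assay, in triplicate, n = 3.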

Homo sapiens [9] = species on record: Homo sapiens; experiment: Inhibition of Pgp in 7 mW/cm'2 irradiated human M14 cells assessed as reduction in ATPase activity at 5 uM measured after 20 mins in presence of doxorubicin by immunoblotting
Summary of the method: (§3)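 M14 melanoma cells held 20 min at room temperature in PBS under 400 nm light (7 mW/cm2) with 5 μM compound, alone or with equimolar doxorubicin. Transporter ATPase activity then measured; n = 3.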

[10] = target: T1, Multidrug resistance-associated protein 1; experiment: Inhibition of MRP1 in 7 mW/cm'2 irradiated human M14 cells assessed as reduction in ATPase activity at 5 uM measured after 20 mins in presence of doxorubicin by immunoblotting; summary of the method: as §3
[11] = target: T2, Broad substrate specificity ATP-binding cassette transporter ABCG2 (Homo sapiens, UniProt Q9UNQ0); experiment: Inhibition of BCRP in 7 mW/cm'2 irradiated human M14 cells assessed as reduction in ATPase activity at 5 uM measured after 20 mins in presence of doxorubicin by immunoblotting; summary of the method: as §3
T2 sequence (Q9UNQ0 whole entry): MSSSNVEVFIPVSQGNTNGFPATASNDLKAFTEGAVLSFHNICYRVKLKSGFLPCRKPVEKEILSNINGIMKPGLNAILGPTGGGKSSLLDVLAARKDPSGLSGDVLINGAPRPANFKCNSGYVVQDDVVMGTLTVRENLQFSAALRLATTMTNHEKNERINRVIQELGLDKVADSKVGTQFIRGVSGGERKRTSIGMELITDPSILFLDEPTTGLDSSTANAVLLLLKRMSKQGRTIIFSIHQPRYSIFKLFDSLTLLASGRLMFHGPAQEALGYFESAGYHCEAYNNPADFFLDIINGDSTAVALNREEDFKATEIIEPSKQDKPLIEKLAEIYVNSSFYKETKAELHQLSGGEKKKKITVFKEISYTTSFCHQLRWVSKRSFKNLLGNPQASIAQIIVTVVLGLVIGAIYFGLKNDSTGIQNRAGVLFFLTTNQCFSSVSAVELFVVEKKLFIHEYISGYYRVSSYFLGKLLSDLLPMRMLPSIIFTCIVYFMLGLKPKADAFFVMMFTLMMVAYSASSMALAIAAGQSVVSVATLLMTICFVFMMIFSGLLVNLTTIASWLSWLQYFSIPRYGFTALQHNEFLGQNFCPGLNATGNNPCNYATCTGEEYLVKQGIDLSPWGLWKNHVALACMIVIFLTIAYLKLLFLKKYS

| Activity (Bos taurus) | inhibition (Homo sapiens [2]) | half-life [3] | Stability [4] | Structure (SMILES) | Activity [1] | inhibition (Homo sapiens [5]) | inhibition (INH) [6] | Activity (M14 [7]) | Activity (Fibroblast) | Activity (M14 [8]) | inhibition (Homo sapiens [9]) | inhibition (INH) [10] | inhibition (INH) [11] |
| --- | --- | --- | --- | --- | --- | --- | --- | --- | --- | --- | --- | --- | --- |
| Active | Active | > 24 h | Stable | COc1cccc2c1C(=O)c1c(O)c3c(c(O)c1C2=O)C[C@@](O)(C(=O)COC(=O)c1ccc(C(=O)NCCCNc2ccc([N+](=O)[O-])c(C(F)(F)F)c2)cc1)C[C@@H]3O[C@H]1C[C@H](N)[C@H](O)[C@H](C)O1.Cl | Active | – | – | – | – | – | – | – | – |
| – | – | – | – | NCCCNc1ccc([N+](=O)[O-])c(C(F)(F)F)c1 | – | Active | Active | inactive | Non-Toxic | Non-Toxic | Active | Active | Active |
